# Measured values: ChEMBL document CHEMBL1150585, “Phytotoxic compounds from Prionosciadium watsoni” (J Nat Prod, 2002)
# The source made the active and inactive calls. The rule behind the calls is not given here.
# System: Amaranthus hypochondriacus
# Experiment: Phytotoxicity against Amaranthus hypochondriacus assessed as inhibition of radicle elongation by petri dish bioassay
# Assay type: functional, organism-based
# Conditions: not given
# Summary of the method: (§1)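 Petri dish germination and radicle elongation bioassay on seedlings at 28 °C. Pure compounds tested at 10, 50, 100 and 200 µg mL-1, with 2,4-D as positive control. IC50 derived by Probit analysis from percent radicle growth or germination inhibition; ANOVA (p < 0.05).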
Structure (SMILES),IC50,Activity
COc1c2c(cc3oc(C)cc(=O)c13)OC(C)(C)[C@H](OC(=O)C(C)C)C2,74.1 µM,
C/C=C(/C)C(=O)O[C@@H]1[C@H](O)c2c(ccc3ccc(=O)oc23)OC1(C)C,262 µM,
CC1(C)Oc2ccc3ccc(=O)oc3c2[C@@H](O)[C@H]1O,361 µM,
COc1c2c(cc3oc(C)cc(=O)c13)OC(C)(C)[C@H](O)C2,383 µM,Dose-dependent effect
CCC(=O)O[C@@H]1c2c(ccc3ccc(=O)oc23)OC(C)(C)[C@@H]1OC(C)=O,396 µM,
CC(C)C(=O)O[C@@H]1c2c(ccc3ccc(=O)oc23)OC(C)(C)[C@@H]1O,189 µM,
CO[C@H]1c2c(ccc3ccc(=O)oc23)OC(C)(C)[C@@H]1O,108 µM,Dose-dependent effect
CC1(C)Oc2ccc3ccc(=O)oc3c2C[C@H]1O [(+)-LOMATIN],344 µM,Dose-dependent effect
CC(C)C(=O)O[C@@H]1Cc2c(ccc3ccc(=O)oc23)OC1(C)C,237 µM,
C/C=C(/C)C(=O)O[C@@H]1Cc2c(ccc3ccc(=O)oc23)OC1(C)C [JATAMANSIN],260 µM,
C/C=C(/C)C(=O)O[C@@H]1Cc2c(cc3oc(C)cc(=O)c3c2OC)OC1(C)C,143 µM,
CO[C@@H]1c2c(ccc3ccc(=O)oc23)OC(C)(C)[C@@H]1O,325 µM,Dose-dependent effect
CC(=O)O[C@@H]1[C@H](OC(=O)C(C)C)c2c(ccc3ccc(=O)oc23)OC1(C)C [SERAVSHANIN],402 µM,

# System: Echinochloa crus-galli
# Experiment: Phytotoxicity against Echinochloa crus-galli assessed as inhibition of radicle elongation by petri dish bioassay
# Assay type: functional, organism-based
# Conditions: not given
# Summary of the method: as §1
Structure (SMILES),IC50,Activity
COc1c2c(cc3oc(C)cc(=O)c13)OC(C)(C)[C@H](OC(=O)C(C)C)C2,14.8 µM,
C/C=C(/C)C(=O)O[C@@H]1[C@H](O)c2c(ccc3ccc(=O)oc23)OC1(C)C,155 µM,
CC1(C)Oc2ccc3ccc(=O)oc3c2[C@@H](O)[C@H]1O,439 µM,
COc1c2c(cc3oc(C)cc(=O)c13)OC(C)(C)[C@H](O)C2,461 µM,Dose-dependent effect
CCC(=O)O[C@@H]1c2c(ccc3ccc(=O)oc23)OC(C)(C)[C@@H]1OC(C)=O,439 µM,
CC(C)C(=O)O[C@@H]1c2c(ccc3ccc(=O)oc23)OC(C)(C)[C@@H]1O,595 µM,
CO[C@H]1c2c(ccc3ccc(=O)oc23)OC(C)(C)[C@@H]1O,808 µM,Dose-dependent effect
CC1(C)Oc2ccc3ccc(=O)oc3c2C[C@H]1O [(+)-LOMATIN],296 µM,Dose-dependent effect
CC(C)C(=O)O[C@@H]1Cc2c(ccc3ccc(=O)oc23)OC1(C)C,169 µM,
C/C=C(/C)C(=O)O[C@@H]1Cc2c(ccc3ccc(=O)oc23)OC1(C)C [JATAMANSIN],863 µM,
C/C=C(/C)C(=O)O[C@@H]1Cc2c(cc3oc(C)cc(=O)c3c2OC)OC1(C)C,26.4 µM,
CO[C@@H]1c2c(ccc3ccc(=O)oc23)OC(C)(C)[C@@H]1O,6.19 µM,Dose-dependent effect
CC(=O)O[C@@H]1[C@H](OC(=O)C(C)C)c2c(ccc3ccc(=O)oc23)OC1(C)C [SERAVSHANIN],162 µM,

# System: Lemna aequinoctialis
# Experiment: Phytotoxicity against Lemna paucicostata assessed as growth inhibition at 12 uM after 3 days relative to control
# Assay type: functional
# Conditions: 72 h, read-out: GI
# Summary of the method: (§2)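 Lemna culture of 10 colonies, three fronds each, in 3 mL half-strength Hunter's medium containing compound for 3 days (72 h). Percent growth inhibition is versus culture-medium control, as means of three replicates ± standard deviation; significance by Student's unpaired t-test.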
row,Structure (SMILES),inhibition of growth at 12 µM
1,C/C=C(/C)C(=O)O[C@@H]1Cc2c(ccc3ccc(=O)oc23)OC1(C)C [JATAMANSIN],15.3%

# System: Lemna aequinoctialis
# Experiment: Phytotoxicity against Lemna paucicostata assessed as growth inhibition at 25 uM after 3 days relative to control
# Assay type: functional
# Conditions: 72 h, read-out: GI
# Summary of the method: as §2
row,Structure (SMILES),inhibition of growth at 25 µM
1,CC(C)C(=O)O[C@@H]1Cc2c(ccc3ccc(=O)oc23)OC1(C)C,19.6%
2,C/C=C(/C)C(=O)O[C@@H]1Cc2c(ccc3ccc(=O)oc23)OC1(C)C [JATAMANSIN],37.5%

# System: Lemna aequinoctialis
# Experiment: Phytotoxicity against Lemna paucicostata assessed as growth inhibition at 50 uM after 3 days relative to control
# Assay type: functional
# Conditions: 72 h, read-out: GI
# Summary of the method: as §2
row,Structure (SMILES),inhibition of growth at 50 µM
1,CC(C)C(=O)O[C@@H]1Cc2c(ccc3ccc(=O)oc23)OC1(C)C,23.5%
2,C/C=C(/C)C(=O)O[C@@H]1Cc2c(ccc3ccc(=O)oc23)OC1(C)C [JATAMANSIN],47.6%

# System: Lemna aequinoctialis
# Experiment: Phytotoxicity against Lemna paucicostata assessed as growth inhibition at 100 uM after 3 days relative to control
# Assay type: functional
# Conditions: 72 h, read-out: GI
# Summary of the method: as §2
row,Structure (SMILES),inhibition of growth at 100 µM
1,CC(C)C(=O)O[C@@H]1Cc2c(ccc3ccc(=O)oc23)OC1(C)C,58.8%
2,C/C=C(/C)C(=O)O[C@@H]1Cc2c(ccc3ccc(=O)oc23)OC1(C)C [JATAMANSIN],100%

# System: Lemna aequinoctialis
# Experiment: Phytotoxicity against Lemna paucicostata assessed as chlorophyll reduction at 25 uM after 3 days by ultraviolet spectroscopy relative to control
# Assay type: functional
# Conditions: 72 h, read-out: GI
# Summary of the method: (§3)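 Duckweed (Lemna) culture: 10 colonies of three fronds each in 3 mL half-strength Hunter's medium with compound, run 3 days. Afterwards plants are removed from medium, blotted and extracted overnight in the dark with 5 mL DMSO. Chlorophyll is expressed on fresh weight basis. Reduction is relative to culture-medium control, as means of three replicates ± standard deviation, with Student's unpaired t-test.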
row,Structure (SMILES),inhibition of growth at 25 µM
1,CC(C)C(=O)O[C@@H]1Cc2c(ccc3ccc(=O)oc23)OC1(C)C,20%
2,C/C=C(/C)C(=O)O[C@@H]1Cc2c(ccc3ccc(=O)oc23)OC1(C)C [JATAMANSIN],4.37%

# System: Lemna aequinoctialis
# Experiment: Phytotoxicity against Lemna paucicostata assessed as chlorophyll reduction at 50 uM after 3 days by ultraviolet spectroscopy relative to control
# Assay type: functional
# Conditions: 72 h, read-out: GI
# Summary of the method: as §3
row,Structure (SMILES),inhibition of growth at 50 µM
1,CC(C)C(=O)O[C@@H]1Cc2c(ccc3ccc(=O)oc23)OC1(C)C,54.3%
2,C/C=C(/C)C(=O)O[C@@H]1Cc2c(ccc3ccc(=O)oc23)OC1(C)C [JATAMANSIN],12.8%

# System: Lemna aequinoctialis
# Experiment: Phytotoxicity against Lemna paucicostata assessed as chlorophyll reduction at 100 uM after 3 days by ultraviolet spectroscopy relative to control
# Assay type: functional
# Conditions: 72 h, read-out: GI
# Summary of the method: as §3
row,Structure (SMILES),inhibition of growth at 100 µM
1,CC(C)C(=O)O[C@@H]1Cc2c(ccc3ccc(=O)oc23)OC1(C)C,84.9%
2,C/C=C(/C)C(=O)O[C@@H]1Cc2c(ccc3ccc(=O)oc23)OC1(C)C [JATAMANSIN],40.3%

# System: Lemna aequinoctialis
# Experiment: Phytotoxicity against Lemna paucicostata assessed as chlorophyll reduction at 200 uM after 3 days by ultraviolet spectroscopy relative to control
# Assay type: functional
# Conditions: 72 h, read-out: GI
# Summary of the method: as §3
row,Structure (SMILES),inhibition of growth at 200 µM
1,CC(C)C(=O)O[C@@H]1Cc2c(ccc3ccc(=O)oc23)OC1(C)C,87.4%

# Target: Calmodulin (Bos taurus) (UniProt P62157)
# Experiment: Binding affinity to bovine brain calmodulin assessed as modification of electrophoretic mobility at 0.033 ug/mL after 1.5 hrs by SDS-PAGE in presence of calcium chloride
# Conditions: not given
# Summary of the method: (§4)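 Bovine brain and spinach calmodulin, 2 µg samples, pretreated 1.5 h at 30 °C with 1 mM CaCl2 and compound (0.033 µg/mL). Denaturing SDS-PAGE on 15% polyacrylamide gels in presence of Ca2+. Read-out is change in electrophoretic mobility relative to an untreated calmodulin lane.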
row,Structure (SMILES),Activity
1,COc1c2c(cc3oc(C)cc(=O)c13)OC(C)(C)[C@H](OC(=O)C(C)C)C2,Active
2,COc1c2c(cc3oc(C)cc(=O)c13)OC(C)(C)[C@H](O)C2,Active
3,CO[C@H]1c2c(ccc3ccc(=O)oc23)OC(C)(C)[C@@H]1O,Active
4,CC1(C)Oc2ccc3ccc(=O)oc3c2C[C@H]1O [(+)-LOMATIN],Active
5,C/C=C(/C)C(=O)O[C@@H]1Cc2c(ccc3ccc(=O)oc23)OC1(C)C [JATAMANSIN],Active
6,C/C=C(/C)C(=O)O[C@@H]1Cc2c(cc3oc(C)cc(=O)c3c2OC)OC1(C)C,Active

# Results, then the molecule that gave them:
row,Activity,Structure (SMILES)
1,Active,C/C=C(/C)C(=O)O[C@@H]1[C@H](O)c2c(ccc3ccc(=O)oc23)OC1(C)C
2,Active,CCC(=O)O[C@@H]1c2c(ccc3ccc(=O)oc23)OC(C)(C)[C@@H]1OC(C)=O
3,Active,CC(C)C(=O)O[C@@H]1c2c(ccc3ccc(=O)oc23)OC(C)(C)[C@@H]1O
4,Active,CC(C)C(=O)O[C@@H]1Cc2c(ccc3ccc(=O)oc23)OC1(C)C
5,Active,CO[C@@H]1c2c(ccc3ccc(=O)oc23)OC(C)(C)[C@@H]1O
6,Active,CC(=O)O[C@@H]1[C@H](OC(=O)C(C)C)c2c(ccc3ccc(=O)oc23)OC1(C)C [SERAVSHANIN]

# Target: Calmodulin (Spinacia oleracea) (UniProt P04353)
# Experiment: Binding affinity to spinach calmodulin assessed as modification of electrophoretic mobility at 0.033 ug/mL after 1.5 hrs by SDS-PAGE in presence of calcium chloride
# Conditions: not given
# Summary of the method: as §4
row,Structure (SMILES),Activity
1,COc1c2c(cc3oc(C)cc(=O)c13)OC(C)(C)[C@H](OC(=O)C(C)C)C2,Active
2,COc1c2c(cc3oc(C)cc(=O)c13)OC(C)(C)[C@H](O)C2,Active
3,CO[C@H]1c2c(ccc3ccc(=O)oc23)OC(C)(C)[C@@H]1O,Active
4,CC1(C)Oc2ccc3ccc(=O)oc3c2C[C@H]1O [(+)-LOMATIN],Active
5,C/C=C(/C)C(=O)O[C@@H]1Cc2c(ccc3ccc(=O)oc23)OC1(C)C [JATAMANSIN],Active
6,C/C=C(/C)C(=O)O[C@@H]1Cc2c(cc3oc(C)cc(=O)c3c2OC)OC1(C)C,Active

# Continued, values first:
row,Activity,Structure (SMILES)
1,Active,C/C=C(/C)C(=O)O[C@@H]1[C@H](O)c2c(ccc3ccc(=O)oc23)OC1(C)C
2,Active,CCC(=O)O[C@@H]1c2c(ccc3ccc(=O)oc23)OC(C)(C)[C@@H]1OC(C)=O
3,Active,CC(C)C(=O)O[C@@H]1c2c(ccc3ccc(=O)oc23)OC(C)(C)[C@@H]1O
4,Active,CC(C)C(=O)O[C@@H]1Cc2c(ccc3ccc(=O)oc23)OC1(C)C
5,Active,CO[C@@H]1c2c(ccc3ccc(=O)oc23)OC(C)(C)[C@@H]1O
6,Active,CC(=O)O[C@@H]1[C@H](OC(=O)C(C)C)c2c(ccc3ccc(=O)oc23)OC1(C)C [SERAVSHANIN]

# System: Lemna aequinoctialis
# Experiment: Phytotoxicity against Lemna paucicostata assessed as growth inhibition at 200 uM after 3 days relative to control
# Assay type: functional
# Conditions: 72 h, read-out: GI
# Summary of the method: as §2
row,Structure (SMILES),inhibition of growth at 200 µM
1,CC(C)C(=O)O[C@@H]1Cc2c(ccc3ccc(=O)oc23)OC1(C)C,100%

# System: Lemna aequinoctialis
# Experiment: Phytotoxicity against Lemna paucicostata assessed as chlorophyll reduction at 12 uM after 3 days by ultraviolet spectroscopy relative to control
# Assay type: functional
# Conditions: 72 h
# Summary of the method: as §3
row,Structure (SMILES),chlorophyll reduction at 12 µM
1,C/C=C(/C)C(=O)O[C@@H]1Cc2c(ccc3ccc(=O)oc23)OC1(C)C [JATAMANSIN],5.94%
